Bim-Mcl-1 – inhibitors of Bim-Mcl-1 interaction, human; Q07820; Bead-based flow cytometry, Bim peptide-Mcl-1 binding; inhibition, % at 10 µM; 190,000 tested, 0.1% active; in the data active = inhibition above about 40%;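 also: 0% = no compound tracer wells and 100% = peptide blocker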
Target sequence (Q07820 whole entry, looked up): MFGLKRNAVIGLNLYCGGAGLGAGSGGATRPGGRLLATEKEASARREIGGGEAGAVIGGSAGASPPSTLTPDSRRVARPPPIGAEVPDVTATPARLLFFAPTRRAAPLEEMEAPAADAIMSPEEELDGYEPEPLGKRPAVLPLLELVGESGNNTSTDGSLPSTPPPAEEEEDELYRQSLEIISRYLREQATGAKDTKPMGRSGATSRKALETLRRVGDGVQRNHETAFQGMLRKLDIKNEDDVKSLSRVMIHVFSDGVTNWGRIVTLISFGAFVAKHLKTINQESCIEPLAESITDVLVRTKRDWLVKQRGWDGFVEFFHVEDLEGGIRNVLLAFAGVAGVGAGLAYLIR
MCL1 BIM primary – disrupts human MCL1 binding to BIM-BH3 peptide | GST-MCL1 / FITC-Bim-BH3 fluorescence polarization | inhibition, % at 10.9 µM | 320,000 tested, 0.68% active | AID 2057;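 active = inhibition above the mean inhibition of all tested compounds plus 3 SD, set per campaign, cut at about 40% in these data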;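 also: 0% = DMSO wells and 100% = unlabeled Bim-BH3 peptide control; higher means more loss of mP so more displacement of Bim peptide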
Pemphigus Ab inh – blocks pemphigus antibody binding to human desmoglein-3. AID 588358. DSG3-coupled beads, scFv-anti-DSG3-GFP binding, flow cytometry; hits give low values. binding (percent of control), % at 10 µM. 310,000 tested, 0.48% active;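 active = binding more than 3 SD below its plate's average and above zero; inconclusive = below that plate limit but binding exactly zero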;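 also: hits lower antibody fragment binding to DSG3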
Mcl1 Noxa PPI – disrupts binding of human Mcl-1 to Noxa peptide; TR-FRET Mcl-1/Noxa peptide binding, 2 h; inhibition, % at 21.7 µM; 220,000 tested, 1.5% active;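 active = compounds that cut the protein-peptide binding signal by more than 50% relative to plate controls in a single-dose test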;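 also: His-tagged Mcl-1 with rhodamine Noxa BH3 peptide and terbium anti-His antibody; 0% = Mcl-1 plus Noxa peptide wells and 100% = peptide-only wells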
Mcl1 Bid PPI – disrupts binding of human Mcl-1 to Bid peptide. TR-FRET Mcl-1/Bid-Dy647 peptide binding, 1536-well. inhibition, % at 21.7 µM. 220,000 tested, 0.97% active. AID 1021;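 active = compounds that cut the binding signal by more than half at the single screening dose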;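 also: His-tagged Mcl-1 with europium anti-His antibody binding Bid BH3 peptide; 0% = Mcl-1 plus peptide wells and 100% = peptide-only wells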
T cell HTS – T cell immune modulators affecting CD8 T cell-vesicle binding. response (vesicle binding), % at 7 µM. 2C CD8+ T cell-vesicle binding, flow cytometry; hits give low values. 330,000 tested, 0.068% active;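 active = response, share of CD8 T cells binding vesicles, and their 90th percentile fluorescence all below set limits, cut at about 80% in these data, passing the limit was not always enough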;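 also: values below 100% mean blocked vesicle binding to the CD8+ T cells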
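Test system: purified 2C TCR transgenic mouse naive CD8+ T cells. Probe or stimulus: QL9-peptide-loaded Drosophila micro-vesicles bearing Ld, ICAM-1 and B7-1. Incubation: binding step 1.5 h, 37 °C, antibody labelling 20 min, ice. Measured by: flow cytometry of vesicle-bound cells.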
Numbers without * were called inactive. A selection: hits, their analogues and other compounds. The true share with any hit is near 2.3%.

How did O=C(COc1ccc(S(=O)(=O)N2CCCCC2)cc1)NCc1ccncc1 do in these assays?
Bim-Mcl-1: -3; MCL1 BIM primary: 3; Pemphigus Ab inh: 61*; Mcl1 Noxa PPI: -2; Mcl1 Bid PPI: -6; T cell HTS: 420

Results for Cc1ccc2nc(/C(C#N)=C\c3ccc(Oc4ccc(C(F)(F)F)cc4[N+](=O)[O-])cc3)[nH]c2c1 ?
Bim-Mcl-1: -3; MCL1 BIM primary: -12; Pemphigus Ab inh: 101; Mcl1 Noxa PPI: 51*; Mcl1 Bid PPI: -28; T cell HTS: 178

What do the screens show for `O=C(O)c1ccc(N2C(=O)CCCC2=O)cc1`?
MCL1 BIM primary: 1; Pemphigus Ab inh: 102; Mcl1 Noxa PPI: 59*; Mcl1 Bid PPI: -28; T cell HTS: 342

Results for O=S(=O)(O)c1cc(O)c2cc(Nc3ccccc3)ccc2c1 ?
Pemphigus Ab inh: 78

Results for COC(=O)c1cc(S(=O)(=O)NCC2CCN(CCc3cccs3)CC2)cn1C ?
MCL1 BIM primary: 7; Pemphigus Ab inh: 104; T cell HTS: 508

Results for CC(=O)N1CCC(=NNC(=O)c2cccs2)CC1 ?
Bim-Mcl-1: -2; MCL1 BIM primary: -4; Pemphigus Ab inh: 110; Mcl1 Noxa PPI: -1; Mcl1 Bid PPI: -40; T cell HTS: 0.0*

How did CC1=C(C(=O)N(C)C)CC(CC(=O)NC2CCCCC2)C(=O)N1CCCN1CCCC1=O (stereo not given) do in these assays?
Pemphigus Ab inh: 107

How did CN1c2ccccc2C(C)(C)C12C=Nc1c(ccc3ccccc13)O2 (stereo not given) do in these assays?
Bim-Mcl-1: 0; MCL1 BIM primary: 43*; Pemphigus Ab inh: 101; Mcl1 Noxa PPI: 13; Mcl1 Bid PPI: -13; T cell HTS: 119

How did COc1cccc(OC)c1C(=O)N1CCN(c2ccccn2)CC1 do in these assays?
Bim-Mcl-1: 1; MCL1 BIM primary: 5; Pemphigus Ab inh: 101; Mcl1 Noxa PPI: 35; Mcl1 Bid PPI: 95*; T cell HTS: 650

How did CCOc1ccc(NC(=O)C2Cc3ccccc3CN2S(=O)(=O)CC)cc1 (stereo not given) do in these assays?
Bim-Mcl-1: 1; MCL1 BIM primary: -5; Pemphigus Ab inh: 97; Mcl1 Noxa PPI: 4; Mcl1 Bid PPI: -24; T cell HTS: 406

How did Cc1cc(C)cc(NC(=O)CCN2CCOCC2)c1 do in these assays?
MCL1 BIM primary: 13; Pemphigus Ab inh: 96; T cell HTS: 164

Results for O=C(CN1C(=O)S/C(=C\c2ccc(-c3cc(C(=O)O)ccc3Cl)o2)C1=O)Nc1ccc2c(c1)OCO2 ?
T cell HTS: 539

What do the screens show for `CCN(c1ccccc1)S(=O)(=O)c1cccc(C(=O)Nc2cccc(C)n2)c1`?
Pemphigus Ab inh: 104

Results for Cc1ccc(/C=N/Nc2ccnc3cc(Cl)ccc23)c(C)c1 ?
Bim-Mcl-1: 1; MCL1 BIM primary: 1; Pemphigus Ab inh: 110; Mcl1 Noxa PPI: 56*; Mcl1 Bid PPI: 63*; T cell HTS: 236

How did Cc1cccc(Cn2c(C(C)O)nc3ccccc32)c1 (stereo not given) do in these assays?
Bim-Mcl-1: -1; MCL1 BIM primary: -6; Pemphigus Ab inh: 99; Mcl1 Noxa PPI: -25; Mcl1 Bid PPI: -27; T cell HTS: 89

Results for Cc1ccc(NC(=O)c2ccc(OC(=O)c3ccco3)cc2)cc1 ?
Bim-Mcl-1: -4; MCL1 BIM primary: 4; Pemphigus Ab inh: 87; Mcl1 Noxa PPI: -8; Mcl1 Bid PPI: -1; T cell HTS: 290

Results for CC(C)NC(=O)c1ccc2c(c1)N(CC(=O)NC1CCCCC1)C(=O)C(C)(C)O2 ?
Pemphigus Ab inh: 93

Results for COc1ccc(C2Nc3ccccc3C(=O)N2O)cc1OC (stereo not given) ?
Bim-Mcl-1: -3; MCL1 BIM primary: 6; Pemphigus Ab inh: 105; Mcl1 Noxa PPI: -1; Mcl1 Bid PPI: 93*; T cell HTS: 243

Results for COC(=O)c1ccc(N/N=C/c2cc([N+](=O)[O-])cc(OC)c2O)cc1 ?
Bim-Mcl-1: -2; MCL1 BIM primary: 5; Pemphigus Ab inh: 99; Mcl1 Noxa PPI: 61*; Mcl1 Bid PPI: 12; T cell HTS: 180

How did CCOC(=O)c1ccc(N2NC(=O)/C(=C/c3ccc(OC(=O)c4ccco4)c(OC)c3)C2=O)cc1 do in these assays?
Bim-Mcl-1: 9; MCL1 BIM primary: 20; Mcl1 Noxa PPI: 56*; Mcl1 Bid PPI: -43; T cell HTS: 207

Results for O=C1C2CC=C(Cl)CC2C(=O)N1CN(Cc1ccco1)CN1C(=O)C2CC=C(Cl)CC2C1=O (stereo not given) ?
Bim-Mcl-1: -3; MCL1 BIM primary: 51*; Pemphigus Ab inh: 106; Mcl1 Noxa PPI: 39; Mcl1 Bid PPI: -77; T cell HTS: 452

How did CCCc1cc2c(=O)c(-c3nc4ccccc4s3)c(COCC(=O)O)oc2cc1O do in these assays?
Bim-Mcl-1: 1; Pemphigus Ab inh: 97; Mcl1 Noxa PPI: 73*; Mcl1 Bid PPI: 2

Results for COc1ccc(NC(=O)CSc2nnc(-c3ccco3)c(-c3ccco3)n2)cc1OC ?
MCL1 BIM primary: 8; Pemphigus Ab inh: 123; T cell HTS: 198

How did O=C(CSc1nc2ccc(Cl)cc2[nH]1)N1CCN(C(=O)c2ccco2)CC1 do in these assays?
Bim-Mcl-1: 21; MCL1 BIM primary: 2; Pemphigus Ab inh: 103; Mcl1 Noxa PPI: 57*; Mcl1 Bid PPI: -9; T cell HTS: 132

Results for CCOC(=O)c1cc(-c2nnc(-c3ccc(Cl)cc3)o2)c(C)nc1C ?
Bim-Mcl-1: 40*; MCL1 BIM primary: 3; Pemphigus Ab inh: 119; Mcl1 Noxa PPI: 6; Mcl1 Bid PPI: -11; T cell HTS: 423

What do the screens show for `CCS(=O)(=O)c1nc(S(=O)(=O)c2ccc(C)cc2)c(N2CCN(C)CC2)s1`?
MCL1 BIM primary: -4; Pemphigus Ab inh: 95; T cell HTS: 323

Results for Cc1cccc2[nH]c3c(N4CC=C(c5ccc(F)cc5)CC4)ncnc3c12 ?
MCL1 BIM primary: -4; Pemphigus Ab inh: 116; Mcl1 Noxa PPI: 8; Mcl1 Bid PPI: -7; T cell HTS: 154

What do the screens show for `O=C1C(C2=NC(C(=O)O)C3C(=O)N(c4ccc(Cl)cc4)C(=O)C23)=C(O)c2ccccc21` (stereo not given)?
Bim-Mcl-1: -1; MCL1 BIM primary: -1; Mcl1 Noxa PPI: 63*; Mcl1 Bid PPI: -21; T cell HTS: 313

How did NS(=O)(=O)c1ccc(CNC(=O)c2cc(-c3ccccn3)nc3ccc(Cl)cc23)cc1 do in these assays?
Bim-Mcl-1: 1; MCL1 BIM primary: 44*; Pemphigus Ab inh: 116; Mcl1 Noxa PPI: 54*; Mcl1 Bid PPI: -63; T cell HTS: 244
